These results are taken from ChEMBL document CHEMBL4513216, “Probing the Open Global Health Chemical Diversity Library for Multistage-Active Starting Points for Next-Generation Antimalarials” (ACS Infect Dis, 2020).

Molecules are shown by their SMILES.

The nature of this data set: Toxicity liver stage against HepG2, at 10uM. The class given is cell-based. Set-up: test concentration 10 uM, cell line HepG2-A16-CD81EGFP. The settings on record: human, HepG2-A16-CD81EGFP cells; read-out: INHIBITION
The method, boiled down: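 Uninfected HepG2-A16-CD81EGFP cells, 3 × 10^3 per well, 1536-well, plated on prespotted compound at 10 μM final, parasite-free screening media added to match infected plates; puromycin 10 μM positive, DMSO 0.5% negative; run in parallel with 48 h PbLuc assay at 37 °C, 5% CO2; viability by CellTiter-Glo luminescence, normalized to controls.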
`COc1cc(C(=O)NS(=O)(=O)c2cccc(C#N)c2)cc(Cl)c1OC`: the cytotoxicity at 10 µM is -3.93%.
Next, `CC(=O)N1C[C@@H]2C(=O)N(C)C3(CCN(C(=O)C(C)C)CC3)[C@@H]2C1`: 0.434%.
For `CCc1c(C)nc2n(c1=O)CC(C(=O)Nc1nc3c(s1)CCCC3)CS2` (stereo unspecified), the cytotoxicity at 10 µM worked out at 2.17%.
Next, `CC(=O)N1CCCCC1c1cc(C(=O)N2CCOCC2)[nH]n1` (stereo unspecified): -3.68%.
Take `COc1ccc(C(=O)N2C[C@@H](CN3CCCCC3)[C@@H](CO)C2)cc1Cl`: the cytotoxicity at 10 µM was -0.703%.
The value for `CN(C)c1ncc2c(n1)N(C)CCN(CC1CC1)C2=O` was -1.36%; that for `Cc1cnc(N2CCC3(CCN(CC4CC4)C3=O)CC2)nc1` was 6.17%; that for `N#Cc1cccc(N2CCCC(CO)(CCOc3ccccc3)C2)n1` (stereo unspecified) was -47.2%.
The value for `Cn1cc(C(=O)N2CCCCC2CCc2ccccc2)cn1` (stereo unspecified) was -7.45%.
The value for `Cc1nn(C)c(C)c1CC(=O)N1CCCC(n2ccnc2C)C1` (stereo unspecified) was -5.36%; that for `CCOCc1ccccc1CNc1ccc2nncn2n1` was 0.84%.
As to `N[C@@H]1CC[C@@H]1NC(=O)c1ccccc1OC(F)(F)C(F)F`, the cytotoxicity at 10 µM amounted to 1.5%.
As for `CCN1CC2(CCOCC2)c2cc(NS(=O)(=O)CC)ccc21`, the cytotoxicity at 10 µM was -104%.
Turning to `COc1cccc2sc(N3CC(OC(C)=O)C3)nc12`, the cytotoxicity at 10 µM was -6.67%.
For `Cc1cnn(C2CN(CC(=O)NCCc3ccccc3)C2)c1`, the cytotoxicity at 10 µM is -0.956%.
Consider `Cc1noc(CNc2ccc(C(=O)N3CCCC(C)C3)cc2C)n1` (stereo unspecified), for which the cytotoxicity at 10 µM was -4.07%.
For the molecule `CC(SCC(=O)NC(N)=O)c1ccc(Cl)cc1` (stereo unspecified), the cytotoxicity at 10 µM amounted to 4.86%.
The value for `COC(=O)C(C)(C)NC(=O)C1CC(=O)N(CC2CC2)C1` (stereo unspecified) was -142%; that for `O=C(NCCc1ccc(Cl)s1)N1CCS(=O)(=O)CC1` was 1.92%; that for `CN1CCCN(C(=O)c2cccc(S(=O)(=O)NCC3(C)COC3)c2)CC1` was -6.63%.
In the case of `CO[C@@H]1CC[C@@H](NC(=O)c2ccc(OCCN3CCCC3)cc2)[C@H]1O`, the cytotoxicity at 10 µM is -3.83%.
Next, `COc1ccccc1S(=O)(=O)N1CC(N(C)C)Cc2ccccc21` (stereo unspecified): 0.243%.
Regarding `CNC(=O)CCc1cc(C)nc(C2CCCN2)c1` (stereo unspecified), the cytotoxicity at 10 µM is -8.49%.
On to `Cc1ccccc1OCC1CCCN(C(=O)CNC(=O)N(C)C)C1` (stereo unspecified), for which the cytotoxicity at 10 µM was -4.46%.
Take `COc1ccc(C(=O)NCC(c2cccn2C)N2CCCC2)c(OC)c1` (stereo unspecified): the cytotoxicity at 10 µM came out at 1.31%.
The value for `Cc1nn(C)c2nc(N3CCCCC3c3nccs3)sc12` (stereo unspecified) was 10.2%.
The value for `O=C(c1cccnc1)N1CCc2c(nc(N3CCCC3)[nH]c2=O)C1` was 4.51%; that for `NC(=O)c1c[nH]nc1NC(=O)c1ccc(Cl)cc1` was 3.19%; that for `COc1cc(N(C)CCC(O)c2ccccc2)ncn1` (stereo unspecified) was -139%.
Next, `O=C(Cn1cc(NC(=O)c2ccc(F)cc2F)cn1)NC1CCCC1`: -0.561%; `CC(C)(C)n1ncc2c1NC(=O)CSC2c1ccc2c(c1)OCO2` (stereo unspecified): 0.148%.
Take `COc1ccc(NC(=O)c2nc3ccccc3n(C)c2=O)c(OC)c1`: the cytotoxicity at 10 µM was determined as 0.37%.
Next, `CC(Cn1cccn1)NC(=O)CCC(=O)c1cccs1` (stereo unspecified): -2.39%; `CCOCCC(=O)NCC1COc2c(cccc2OC)C1` (stereo unspecified): -142%.
The value for `CN(Cc1cccc(O)c1)Cc1cnn(C)c1` was -0.198%; that for `CC(=O)Nc1ccc2nn(C(C)C)cc2c1` was -145%.
Turning to `Cc1ccccc1C(=O)N1C[C@@H]2COC[C@]2(COCc2cccnc2)C1`, the cytotoxicity at 10 µM worked out at 4.44%.
For `O=C(c1ccsc1)N1CCC2(CCN(Cc3ccccn3)C2=O)C1` (stereo unspecified), the cytotoxicity at 10 µM is -147%.
The value for `COc1ccc(CCN2CC(c3nc(CSC)no3)CCC2=O)cc1` (stereo unspecified) was 3.11%.
On to `Cc1nc(CCCNC(=O)Nc2ccc(F)cc2F)n[nH]1`, for which the cytotoxicity at 10 µM is -2.9%.
Next, `COc1cc(CN(C)CCc2ccncc2)c(SC)cc1OC`: -2.92%; `CC1COCCN1Cc1nc(-c2ccc(Br)s2)no1` (stereo unspecified): -2.45%.
The value for `CNC(=O)C1CN(C(=O)c2cccnc2)CCN(S(C)(=O)=O)C1` (stereo unspecified) was 1.45%; that for `Cc1ccoc1C(=O)NC1CCN(Cc2ccccc2C#N)CC1` was -3.51%; that for `CC(C)CN1CCc2[nH]cnc2C12CCN(C(=O)c1cncn1C)CC2` was -8.1%.
On to `N#Cc1cccnc1N1CCN(C(=O)c2cccs2)CC1`, for which the cytotoxicity at 10 µM was found to be 10.4%.
The value for `c1c(CN2CCCCC2)nc2n1CCN(CC1CC1)C2` was -113%.
`CCOC(C)c1noc(CN2CCN(c3ccncc3)CC2)n1` (stereo unspecified): the cytotoxicity at 10 µM is -10.6%.
Regarding `Cc1nc(CN2CCC(NS(C)(=O)=O)CC2)co1`, the cytotoxicity at 10 µM is -12.4%.
Next, `O=C(Nc1ccc2c(c1)OCCO2)c1ccc(=O)[nH]n1`: 18.1%; `O=S1(=O)C[C@@H]2[C@H](C1)N(Cc1cc(Cl)cc(Cl)c1)CCN2CCO`: 0.303%.
Turning to `CCc1nnc2n1CCN(CC(=O)Nc1sccc1C#N)C2`, the cytotoxicity at 10 µM is -7.67%.
`CC(C)c1cc(C(=O)N2CCOC3(CCCC3)C2)no1`: the cytotoxicity at 10 µM is -6.2%.
Next, `Cn1cnc2c1C(COCc1cccnc1)N(Cc1ccccn1)CC2` (stereo unspecified): -13.3%.
Take `c1cc(CNCC2OCCc3cn(CC4CCOCC4)nc32)ccn1` (stereo unspecified): the cytotoxicity at 10 µM was 3.68%.
The value for `CN(C)C(=O)[C@H]1C[C@H]2CN(S(=O)(=O)c3ccccc3)C[C@@H]1O2` was -83.1%; that for `Cc1cc(N2CCC(n3cc(CN4CCC[C@@H]4CO)nn3)CC2)ccn1` was 4.9%; that for `Cn1cc(-c2nc(C(=O)N3CCCC3c3cnn(C)c3)cs2)cn1` (stereo unspecified) was 1.85%.
Next, `N#CCCCS(=O)(=O)N1CCC(CSc2ccccc2)C1` (stereo unspecified): 1.7%.
For the molecule `CC(=O)N1CCN(C(=O)NC(C)C)CC2(CNC(=O)C2)C1` (stereo unspecified), the cytotoxicity at 10 µM was -1.63%.
Take `CCN(CC)C(=O)CCc1c(C)nc2cc(O)nn2c1C`: the cytotoxicity at 10 µM is 0.33%.
The value for `Cc1cccc(CN2CCC(c3nnsc3S(C)(=O)=O)CC2)c1` was 1.86%; that for `CN(C)CC1CN(Cc2coc(-c3ccc(Cl)cc3)n2)CCO1` (stereo unspecified) was 0.35%; that for `O=C(NCc1ccco1)[C@@H]1COC[C@H]2CN(c3ncc(F)cn3)C[C@H]21` was -5.67%.
Next, `COc1ccc(-c2noc(CN3CCOCC3C)n2)cc1OC` (stereo unspecified): -7.3%.
The value for `CN(C)C(=O)CN1C(=O)[C@@H]2CC[C@H]1CN(Cc1ccccc1C#N)C2` was 1.22%; that for `CCCc1noc(CN2CCN(CCC(C)C)CC2)n1` was -1.48%; that for `COCC(=O)N1CCC(c2cncc(-c3cccc(F)c3)n2)CC1` was -11.3%.
With `Cc1ccc(C)c(-n2ccc3nc(N4CCCC4)ncc3c2=O)c1`, the cytotoxicity at 10 µM came to 18.6%.
Next, `CNC(=O)NCC(=O)Nc1ccccc1N1CCc2ccccc21`: 2.46%.
As for `CCCn1cc(C(=O)N2CCOC(c3nc(-c4cccs4)no3)C2)cn1` (stereo unspecified), the cytotoxicity at 10 µM was -4.22%.
For the molecule `OC1(c2cn(C3CCN(C4CCSC4)CC3)nn2)CCCC1` (stereo unspecified), the cytotoxicity at 10 µM stood at 2.13%.
In the case of `NC(=O)CN1CCC(Nc2ccnc3ccc(Cl)cc23)CC1`, the cytotoxicity at 10 µM was 31.8%.
Next, `CCOc1ccccc1C(=O)N1CCCC1c1ncc2c(n1)CCNC2` (stereo unspecified): 8.3%; `O=C(NC(C(=O)Nc1cc[nH]n1)c1ccccc1)C1CCC1` (stereo unspecified): -17.5%.
Consider `CCOC(=O)C1CCN(C(=O)c2cc(OCC)c3ccoc3c2)CC1`, for which the cytotoxicity at 10 µM turned out to be 34.4%.
For the molecule `Cc1cc(=O)[nH]c(=O)n1COCc1ccccc1`, the cytotoxicity at 10 µM is -12.5%.
Turning to `CC(c1ccco1)N(C(=O)NCc1ccon1)C1CC1` (stereo unspecified), the cytotoxicity at 10 µM stood at 0.805%.
Turning to `COc1ccc(-c2cc3nn(CC(N)=O)c(=O)n3c(C)n2)cc1`, the cytotoxicity at 10 µM was -5.29%.
In the case of `COc1ncccc1CNC(=O)C1=NN(c2ccccc2)C(=O)CN1`, the cytotoxicity at 10 µM was found to be 2.54%.
For `CSc1ncccc1C(=O)N1C[C@@H]2CC[C@H]1CN(C(C)=O)C2`, the cytotoxicity at 10 µM came out at 4.99%.
As for `CC(=O)N(Cc1noc(C)n1)C1CCN(CC2(O)CCCCC2)C1` (stereo unspecified), the cytotoxicity at 10 µM is 5.69%.
The value for `CCS(=O)(=O)N1CCO[C@H]2[C@H](OCCCn3cccn3)CC[C@@H]21` was -5.04%; that for `Cc1cc(OC(F)F)c(C(=O)N2CCN(C3CC3)CC2)s1` was 9.05%.
Turning to `CCc1nnc(CN(CC)C(=O)C2CCC(=O)N(C3CCCC3)C2)o1` (stereo unspecified), the cytotoxicity at 10 µM amounted to 2.01%.
Consider `COC(=O)[C@@H]1CN(C(=O)NC(C)C)CCN1S(=O)(=O)c1ccccc1`, for which the cytotoxicity at 10 µM was found to be 2.17%.
Next, `CN1CCN(C(=O)COCc2nc(-c3ccncc3)no2)CC1`: 14.6%; `Cc1nc(CN2CCCC2Cn2ccnc2C(C)C)nc2ccccc12` (stereo unspecified): -56.8%.
Next, `CCCc1cc(NC(=O)c2ccc(Cl)c(N3CCNC3=O)c2)n[nH]1`: -4.55%; `CC(C(=O)Nc1ccc2ccccc2c1)N1CCC(n2ccnc2)CC1` (stereo unspecified): -4%.
As to `Cc1csc(C2CCCN(C(=O)c3cccc4c3OCO4)C2)n1` (stereo unspecified), the cytotoxicity at 10 µM is -4.11%.
Next, `Cc1nc(C2(NCC(=O)NCc3cccs3)CCCCC2)no1`: 1.17%.
In the case of `Cc1cc(CN(C)C(=O)CN2CC3(CCNCC3)OC2=O)no1`, the cytotoxicity at 10 µM stood at 3.19%.
Regarding `c1cncc(-c2nnn3c2COCC(CNC2CCOCC2)C3)c1` (stereo unspecified), the cytotoxicity at 10 µM was -77%.
The value for `CN1C(=O)C2(CC(=O)Nc3[nH]ncc32)c2cc(Cl)ccc21` (stereo unspecified) was -1.89%.
Next, `Cc1cc2nc(CO[C@H]3CN(C)C[C@H]3F)[nH]c2cc1C`: 2.78%.
